Source: ChEMBL document CHEMBL2177103, “Discovery of diverse human dihydroorotate dehydrogenase inhibitors as immunosuppressive agents by structure-based virtual screening” (J Med Chem, 2012)

Columns and labels:
[1] = tested on: Jurkat; assay: Cytotoxicity against human Jurkat cells after 4 days by MTT assay; assay type: cell-based; details: 96 h
[2] = Immunosuppressive activity in mouse T cells assessed as inhibition of two way mixed lymphocyte reaction after 4 days by MTT assay; assay type: functional, cell-based; details: T-cell, 96 h
[3] = Immunosuppressive activity in ICR mouse B cells assessed as inhibition of LPS-stimulated cell proliferation after 72 hrs by MTT assay; assay type: functional, cell-based
[4] = target: T1, Dihydroorotate dehydrogenase (Plasmodium falciparum, UniProt Q54A96); assay: Inhibition of Plasmodium falciparum DHODH expressed in Escherichia coli BL21 (DE3) using L-dihydroorotate as substrate after 10 mins by DCIP dye reduction assay
T1 sequence (Q54A96 whole entry): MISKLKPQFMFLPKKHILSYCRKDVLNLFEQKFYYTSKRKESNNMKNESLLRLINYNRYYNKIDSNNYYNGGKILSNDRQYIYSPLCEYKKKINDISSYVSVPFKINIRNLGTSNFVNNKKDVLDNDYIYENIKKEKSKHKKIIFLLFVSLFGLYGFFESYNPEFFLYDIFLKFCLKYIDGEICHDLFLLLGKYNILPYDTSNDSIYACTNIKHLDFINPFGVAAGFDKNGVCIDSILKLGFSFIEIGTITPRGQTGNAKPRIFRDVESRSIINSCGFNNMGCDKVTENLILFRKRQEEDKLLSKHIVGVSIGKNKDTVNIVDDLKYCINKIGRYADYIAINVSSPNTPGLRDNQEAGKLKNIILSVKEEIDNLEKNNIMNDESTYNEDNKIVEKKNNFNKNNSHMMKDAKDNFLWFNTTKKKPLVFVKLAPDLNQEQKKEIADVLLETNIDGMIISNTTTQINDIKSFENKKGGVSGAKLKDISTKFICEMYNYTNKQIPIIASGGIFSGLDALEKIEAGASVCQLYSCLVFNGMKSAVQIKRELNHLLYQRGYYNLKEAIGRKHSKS
Method in brief: (§1)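 DCIP reduction read as absorbance decrease at 600 nm over 5 min. Enzyme preincubated 10 min with compound (DMSO stock diluted in assay buffer); reaction started with dihydroorotate, 500 μM final.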

[5] = target: Dihydroorotate dehydrogenase (quinone), mitochondrial (Homo sapiens, UniProt Q02127); assay: Inhibition of human DHODH expressed in Escherichia coli BL21(DE3) using L-dihydroorotate as substrate after 10 mins by DCIP dye reduction assay
Sequence of Dihydroorotate dehydrogenase (quinone), mitochondrial (Q02127 whole entry): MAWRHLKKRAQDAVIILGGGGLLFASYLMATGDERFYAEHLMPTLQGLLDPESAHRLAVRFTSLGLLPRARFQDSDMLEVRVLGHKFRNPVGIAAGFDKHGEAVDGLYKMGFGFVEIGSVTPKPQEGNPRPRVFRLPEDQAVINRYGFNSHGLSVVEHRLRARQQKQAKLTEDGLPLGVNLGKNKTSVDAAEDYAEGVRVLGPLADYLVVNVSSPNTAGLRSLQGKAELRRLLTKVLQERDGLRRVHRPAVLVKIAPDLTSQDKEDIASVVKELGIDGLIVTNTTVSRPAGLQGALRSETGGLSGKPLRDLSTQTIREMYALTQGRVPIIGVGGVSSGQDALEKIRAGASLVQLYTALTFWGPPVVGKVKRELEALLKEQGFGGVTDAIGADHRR

[6] = target: T2, Dihydroorotate dehydrogenase (Plasmodium falciparum) (UniProt Q54A96); assay: Inhibition of Plasmodium falciparum DHODH expressed in Escherichia coli BL21 (DE3) using L-dihydroorotate as substrate at 10 uM after 10 mins by DCIP dye reduction assay; method in brief: as §1
T2 sequence (whole entry): T1 sequence (Q54A96 whole entry)

[7] = tested on: Jurkat; assay: Selectivity ratio of IC50 for human Jurkat cells to IC50 for ICR mouse B cells
[8] = tested on: T-cell; assay: Selectivity ratio of IC50 for mouse T cells to IC50 for ICR mouse B cells; assay type: functional

| SMILES | IC50 [1] [µM] | IC50 [2] [µM] | IC50 [3] [µM] | IC50 [4] [µM] | IC50 [5] [µM] | inhibition [6] [%] | Ratio IC50 [7] | Ratio IC50 [8] |
| --- | --- | --- | --- | --- | --- | --- | --- | --- |
| O=C(Nc1nc2ccccc2s1)c1ccc(Cl)cc1Cl | > 100 | 58.5 | 19.9 | 4.67 | 1.83 |  |  |  |
| Oc1ccc(/N=C/c2ccc3ccccc3c2)cc1 | 45.7 | 9.45 | 9.93 |  | 3.96 | < 20 |  |  |
| O=C(/C=C/c1ccc(F)cc1)Nc1ccccn1 |  |  |  |  | 13 | < 20 |  |  |
| Brc1ccc(-c2csc(N/N=C/c3ccccc3)n2)cc1 | 1.07 | > 100 | > 100 |  | 3.3 | < 20 |  |  |
| COc1cccc(C(=O)Nc2nc3ccccc3s2)c1 | > 100 | > 100 | 16.1 |  | 6.83 | < 20 |  |  |
| CC1=NN(c2ccccc2)C(=O)/C1=C/c1ccc(-c2cccc(C(=O)O)c2)o1 | > 100 | 73.5 | > 100 |  | 2.74 | < 20 |  |  |
| O=Cc1ccccc1/C=N/Nc1nc(-c2ccccc2)cs1 | > 100 | 12.4 | 14 |  | 0.11 | < 20 |  |  |
| C/C=C/C[C@@H](C)[C@@H](O)[C@H]1C(=O)N[C@@H](CC)C(=O)N(C)CC(=O)N(C)[C@@H](CC(C)C)C(=O)N[C@@H](C(C)C)C(=O)N(C)[C@@H](CC(C)C)C(=O)N[C@@H](C)C(=O)N[C@H](C)C(=O)N(C)[C@@H](CC(C)C)C(=O)N(C)[C@@H](CC(C)C)C(=O)N(C)[C@@H](C(C)C)C(=O)N1C [CYCLOSPORINE] | > 10 |  |  |  |  |  |  |  |
| Oc1ccc(/C=N/c2cccc3ccccc23)c(O)c1 | 26.3 | 23.6 | 11.3 |  | 0.78 | < 20 |  |  |
| C/C(O)=C(\C#N)C(=O)Nc1ccc(C(F)(F)F)cc1 [TERIFLUNOMIDE] | 26.7 | 48 | 4.07 |  |  |  |  |  |
| Cc1ccccc1C(=O)Nc1cc(Cl)c(O)c(Cl)c1 |  |  |  |  | 16.1 | < 20 |  |  |
| O=C(Nc1nc2ccccc2s1)c1cccc(C(Cl)(Cl)Cl)c1 | 43.5 | 25.4 | 8.74 | 1.93 | 0.34 |  |  |  |
| COC(=O)c1ccc(Nc2nc(-c3ccc(Cl)cc3)c(C)s2)cc1 | 15.7 | 13.3 | 13 |  | 1.27 | < 20 |  |  |
| O=c1cc(-c2ccc(O)c(O)c2)oc2ccccc12 |  |  |  | 9.48 | 12.4 |  |  |  |
| Cc1ccc(C)c(/N=C/c2cccc(O)c2O)c1 |  |  |  |  | 17.8 | < 20 |  |  |
| O=C(O)c1ccc(/C=N/c2cccc3ccccc23)cc1 |  |  |  |  | 15.6 | < 20 |  |  |
| O=C(/C=C/c1ccc(O)c(C(=O)O)c1)c1ccc(Cl)cc1 | 45.7 | 30.2 | 1.78 |  | 6.06 | < 20 | 26 | 17 |
| c1ccc2c(c1)Nc1nc3ccccc3nc1O2 |  |  |  |  | 18.3 | < 20 |  |  |
| CC(=O)c1sc(Nc2ccc(C)c(Cl)c2)nc1C | 5.39 | 9.58 | 4.65 | 0.76 | 0.93 |  |  |  |
| CCc1cccc(NC(=O)/C=C/c2ccc(Cl)c(Cl)c2)c1 | 30.1 | 8.38 | 11.2 |  | 0.55 | < 20 |  |  |
